Assay results gathered from unrelated publications.
Lines come from different studies, so protocols differ.
CDK4 with cyclin D1: Cyclin-dependent kinase 4, with cyclin D1 (CDK4, Homo sapiens, UniProt P11802)
CDK4 with cyclin D3: Cyclin-dependent kinase 4, with cyclin D3 (CDK4, Homo sapiens, UniProt P11802)
CDK4: Cyclin-dependent kinase 4 (CDK4, Homo sapiens, UniProt P11802)

CN(c1nccc(-c2cnn3ncccc23)n1)C1CC1 — remaining binding (CDK4 with cyclin D1; binding; 1 µM): 100%
CS(=O)(=O)CCNCc1ccc(-c2ccc3ncnc(Nc4ccc(OCc5cccc(F)c5)c(Cl)c4)c3c2)o1 — remaining signal (CDK4 with cyclin D3; cell-free assay; 0.5 µM): 104%
CC(C)(C)c1nc2c(s1)c1nc(N)ncc1c1ccc(NS(=O)(=O)c3c(F)cccc3F)c(F)c12 — remaining activity (CDK4 with cyclin D1; enzyme activity; inhibitor; radiometric; 1 µM): 88%
Cc1cc(NC(=O)c2cccc3cc(-c4cccc5[nH]nc(N)c45)ccc23)ccc1F — activity vs control (CDK4 with cyclin D3; enzyme activity; inhibitor; 0.1 µM): 89%
C[C@H]1CCN(c2nccc(-c3cnn4ncccc34)n2)C1 — remaining binding (CDK4 with cyclin D1; binding; 1 µM): 80%
Nc1nc(Nc2ccc(S(N)(=O)=O)cc2)sc1C(=O)c1ccccc1[N+](=O)[O-] — inhibition (CDK4; enzyme activity; inhibitor; 0.1 µM): 87%
COc1cc(-c2cn(C3CCc4c(F)cccc4N(CC(F)(F)F)C3=O)nn2)ccc1-n1cnc(C)c1 (stereo not drawn) — remaining binding (CDK4 with cyclin D3; cell-free assay; competition with immobilised ligand; 1 µM): 100%
Nc1ncnc2occ(-c3ccc(NC(=O)Nc4cc(C(F)(F)F)ccc4F)cc3)c12 — remaining signal (CDK4 with cyclin D1; cell-free assay; inhibitor; 20 µM): 17%
C[C@@H]1CCN(C(=O)CC#N)C[C@@H]1N(C)c1ncnc2[nH]ccc12 — remaining signal (CDK4 with cyclin D3; cell-free assay; inhibitor; 0.5 µM): 99.9%
O=C(O)c1cc(-c2ccc(C3CCNCC3)cc2)c2ccc(-c3ccc(C(F)(F)F)cc3)cc2c1 — remaining binding (CDK4 with cyclin D1; cell-free assay; competition with immobilised ligand; 1 µM): 100%
O=C(Nc1cnn(-c2csc(C(=O)NC3COC3)c2)c1)Nc1c(F)cccc1Cl — remaining activity (CDK4 with cyclin D1; enzyme activity; inhibitor; 5 µM): 90.3%
O=C(Nc1cccnn1)N1CC(C/C=C/c2cncc(Oc3ccc(C(F)(F)F)cn3)n2)C1 — remaining binding (CDK4 with cyclin D1; cell-free assay; competition with immobilised ligand; 1 µM): 75%
O=C1NC(=O)c2cc(Nc3ccc(F)cc3)c(Nc3ccc(F)cc3)cc21 — remaining signal (CDK4 with cyclin D1; cell-free assay; 0.5 µM): 101%
O=C(c1ccc(Br)cc1)[C@H]1Cc2c(cc([N+](=O)[O-])cc2[N+](=O)[O-])[C@H](O)[C@]12C(=O)Nc1ccccc12 — inhibition (CDK4; cell-free assay; inhibitor; TR-FRET; 1 µM): 18.6%
CNC(=O)Nc1ccc2c(c1)CC[C@@]21OC(=O)N(CC(=O)N(Cc2ccc(F)cc2)[C@@H](C)C(F)(F)F)C1=O — remaining binding (CDK4 with cyclin D3; cell-free assay; competition with immobilised ligand; 1 µM): 79%
O=C(c1ccc(F)cc1)[C@H]1Cc2c(cc([N+](=O)[O-])cc2[N+](=O)[O-])[C@@H](O)[C@@]12C(=O)Nc1ccccc12 — inhibition (CDK4; cell-free assay; inhibitor; TR-FRET; 1 µM): 48.2%
CO[C@@H](C)c1c(Nc2ccc([C@@H](N(C)C(=O)C3CCS(=O)(=O)CC3)C(F)(F)F)cc2)cnc2cc(Cl)nn12 — remaining binding (CDK4 with cyclin D1; cell-free assay; competition with immobilised ligand; 1 µM): 100%
CCN(CC)CCNC(=O)c1c(C)[nH]c(/C=C2\C(=O)Nc3ccc(F)cc32)c1C — remaining signal (CDK4 with cyclin D1; cell-free assay; 0.5 µM): 81%
